Data reported in ChEMBL document CHEMBL1154647, “Synthesis, spectral characterization and biological evaluation of phosphorylated derivatives of galanthamine” (Eur J Med Chem, 2010).
Converted amounts (≈) assume the structure as drawn.

Experiments:
Brain [1] = test: Antioxidant activity in Wistar rat brain assessed as inhibition of lipid peroxidation; type: functional, tissue-based
Brain [2] = test: Antioxidant activity in Wistar rat brain assessed as reduction in glutathione content; type: functional, tissue-based
How it was run: (§1)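 Wistar rat brain was homogenised 1:40 (w/v) in 0.1 M phosphate buffer, pH 7.4, with 1 mM EDTA. Total glutathione (GSH + GSSG) and reduced GSH were assayed spectrophotometrically from optical density, using net rate against a standard-curve slope and intercept, times a dilution factor. Homogenate protein was measured by the Lowry method.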

[3] = Inhibition of superoxide dismutase in Wistar rat brain; type: tissue-based
Catalase = molecular target: T1, Catalase (Rattus norvegicus, UniProt P04762); test: Inhibition of catalase in Wistar rat brain
T1 sequence (P04762 whole entry): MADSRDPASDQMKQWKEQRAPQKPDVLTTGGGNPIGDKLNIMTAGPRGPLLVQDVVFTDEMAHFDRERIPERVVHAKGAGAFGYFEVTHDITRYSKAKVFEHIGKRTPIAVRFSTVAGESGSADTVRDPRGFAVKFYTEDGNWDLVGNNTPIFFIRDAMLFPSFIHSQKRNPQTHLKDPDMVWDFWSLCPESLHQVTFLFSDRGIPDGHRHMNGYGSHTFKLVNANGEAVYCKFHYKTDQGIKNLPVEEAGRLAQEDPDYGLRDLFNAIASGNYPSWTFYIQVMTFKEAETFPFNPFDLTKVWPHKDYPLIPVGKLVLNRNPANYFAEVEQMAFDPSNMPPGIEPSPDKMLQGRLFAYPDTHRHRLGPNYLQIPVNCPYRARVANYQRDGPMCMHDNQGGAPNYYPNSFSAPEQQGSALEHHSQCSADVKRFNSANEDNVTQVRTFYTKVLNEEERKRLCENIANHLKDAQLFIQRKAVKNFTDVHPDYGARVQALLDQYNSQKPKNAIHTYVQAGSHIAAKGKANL

Staphylococcus aureus [4] = test: Antibacterial activity against Staphylococcus aureus after 18 hrs; type: functional
Klebsiella pneumoniae [5] = test: Antibacterial activity against Klebsiella pneumoniae after 18 hrs; type: functional
Bacillus subtilis [6] = test: Antibacterial activity against Bacillus subtilis after 18 hrs; type: functional
Escherichia coli [7] = test: Antibacterial activity against Escherichia coli after 18 hrs; type: functional
Brain [8] = test: Antioxidant activity in Wistar rat brain assessed as superoxide dismutase content; type: functional
Brain [9] = test: Antioxidant activity in Wistar rat brain assessed as catalase content; type: functional
Brain [10] = test: Antioxidant activity in Wistar rat brain assessed as lipid peroxidation; type: functional, tissue-based
Brain [11] = test: Antioxidant activity in Wistar rat brain assessed as glutathione content; type: functional; how it was run: as §1
Klebsiella pneumoniae [12] = test: Antibacterial activity against Klebsiella pneumoniae at 1 mg/mL after 18 hrs by disc diffusion assay; type: functional; settings: read-out: IZ
How it was run: (§2)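 Bacteria were grown in nutrient broth at 37 °C for 18 h on a rotary shaker at 150 rpm. Compounds were dissolved in DMF. Nutrient agar plates were dried at 35–36 °C for about 30 min, and test strains were spread on the surface. Discs were applied, and plates were inverted and incubated at 37 °C. A DMF blank was run.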

Staphylococcus aureus [13] = test: Antibacterial activity against Staphylococcus aureus at 1 mg/mL after 18 hrs by disc diffusion assay; type: functional; settings: read-out: IZ; how it was run: as §2
Bacillus subtilis [14] = test: Antibacterial activity against Bacillus subtilis at 1 mg/mL after 18 hrs by disc diffusion assay; type: functional; settings: read-out: IZ; how it was run: as §2
Escherichia coli [15] = test: Antibacterial activity against Escherichia coli at 1 mg/mL after 18 hrs by disc diffusion assay; type: functional; settings: read-out: IZ; how it was run: as §2
Klebsiella pneumoniae [16] = test: Antibacterial activity against Klebsiella pneumoniae at 2 mg/mL after 18 hrs by disc diffusion assay; type: functional; settings: read-out: IZ; how it was run: as §2
Staphylococcus aureus [17] = test: Antibacterial activity against Staphylococcus aureus at 2 mg/mL after 18 hrs by disc diffusion assay; type: functional; settings: read-out: IZ; how it was run: as §2
Bacillus subtilis [18] = test: Antibacterial activity against Bacillus subtilis at 2 mg/mL after 18 hrs by disc diffusion assay; type: functional; settings: read-out: IZ; how it was run: as §2
Escherichia coli [19] = test: Antibacterial activity against Escherichia coli at 2 mg/mL after 18 hrs by disc diffusion assay; type: functional; settings: read-out: IZ; how it was run: as §2

Row | Molecule | EC50 (Brain [1]) [µg/mL] | EC50 (Brain [2]) [µg/mL] | EC50 [3] [µg/mL] | EC50 (Catalase) [µg/mL] | MIC (Staphylococcus aureus [4]) [µg/mL] | MIC (Klebsiella pneumoniae [5]) [µg/mL] | MIC (Bacillus subtilis [6]) [µg/mL] | MIC (Escherichia coli [7]) [µg/mL] | Activity (Brain [8]) [µg/mL] | Activity (Brain [9]) [µg/mL] | Activity (Brain [10]) [µg/mL] | Activity (Brain [11]) [µg/mL] | zone of inhibition at 1000 µg/mL (Klebsiella pneumoniae [12]) [mm] | zone of inhibition at 1000 µg/mL (Staphylococcus aureus [13]) [mm] | zone of inhibition at 1000 µg/mL (Bacillus subtilis [14]) [mm] | zone of inhibition at 1000 µg/mL (Escherichia coli [15]) [mm] | zone of inhibition at 2000 µg/mL (Klebsiella pneumoniae [16]) [mm] | zone of inhibition at 2000 µg/mL (Staphylococcus aureus [17]) [mm] | zone of inhibition at 2000 µg/mL (Bacillus subtilis [18]) [mm] | zone of inhibition at 2000 µg/mL (Escherichia coli [19]) [mm]
1 | COc1ccc2c3c1O[C@H]1C[C@@H](OP(=O)(NCCO)N(CCCl)CCCl)C=C[C@@]31CCN(C)C2 (stereo partly specified) | 1.42 (≈ 2.66 µM) | 1.03 (≈ 1.93 µM) | 1.28 (≈ 2.4 µM) | 1.52 (≈ 2.84 µM) | 0.29 (≈ 0.543 µM) | 0.15 (≈ 0.281 µM) | 0.11 (≈ 0.206 µM) | 0.35 (≈ 0.655 µM) | 29.86 | 287.59 | 72.3 | 4.73 | 1.47 | 1.47 | 2.22 | 1.32 | 4.45 | 4.78 | 3.46 | 3.86
2 | COc1ccc2c3c1O[C@H]1C[C@@H](OP(=O)(NCCO)Oc4ccc([N+](=O)[O-])cc4)C=C[C@@]31CCN(C)C2 (stereo partly specified) | 2.81 (≈ 5.29 µM) | 1.08 (≈ 2.03 µM) | 2.57 (≈ 4.84 µM) | 4.94 (≈ 9.29 µM) | 0.81 (≈ 1.52 µM) | 0.42 (≈ 0.79 µM) | 0.21 (≈ 0.395 µM) | 0.44 (≈ 0.828 µM) | 29.37 | 284.32 | 72.5 | 4.72 | 2.43 | 1.59 | 1.53 | 1.62 | 5.44 | 3.94 | 4.16 | 4.44
3 | COc1ccc2c3c1O[C@H]1C[C@@H](OP(=O)(Oc4ccc([N+](=O)[O-])cc4)OP(=O)(O)O)C=C[C@@]31CCN(C)C2 (stereo partly specified) | 3.33 (≈ 5.86 µM) | 2.15 (≈ 3.78 µM) | 2.69 (≈ 4.73 µM) | 2.92 (≈ 5.14 µM) | 0.76 (≈ 1.34 µM) | 0.28 (≈ 0.493 µM) | 0.19 (≈ 0.334 µM) | 0.46 (≈ 0.809 µM) | 29.55 | 287.38 | 72.2 | 4.22 | 1.88 | 2.38 | 2.05 | 2.42 | 5.45 | 4.56 | 3.78 | 4.97
4 | COc1ccc2c3c1O[C@H]1C[C@@H](O)C=C[C@@]31CCN(C)C2 [GALANTAMINE] | 4.93 (≈ 17.2 µM) | 4.21 (≈ 14.7 µM) | 3.84 (≈ 13.4 µM) | 5.06 (≈ 17.6 µM) | 1 (≈ 3.48 µM) | 0.62 (≈ 2.16 µM) | 0.18 (≈ 0.626 µM) | 0.7 (≈ 2.44 µM) | 29.37 | 283.44 | 70.7 | 4.69 | 1.83 | 1.39 | 1.65 | 1.47 | 2.21 | 2.66 | 2.25 | 2.02
5 | VITAMIN E [listing 1 of 2 here] |  |  |  |  |  |  |  |  | 32.3 | 403 | 82.8 | 43.6 |  |  |  |  |  |  |  | 
6 | COc1ccc2c3c1O[C@H]1C[C@@H](OP(=O)(Oc4ccc([N+](=O)[O-])cc4)SCCO)C=C[C@@]31CCN(C)C2 (stereo partly specified) | 2.64 (≈ 4.81 µM) | 1.49 (≈ 2.72 µM) | 1.55 (≈ 2.83 µM) | 4.25 (≈ 7.75 µM) | 0.29 (≈ 0.529 µM) | 0.36 (≈ 0.656 µM) | 0.1 (≈ 0.182 µM) | 0.34 (≈ 0.62 µM) | 29.69 | 288.58 | 72.8 | 4.77 | 2.36 | 2.5 | 1.81 | 3.62 | 5.01 | 4.91 | 3.06 | 4.38
7 | VITAMIN E [listing 2 of 2 here] | 1.22 | 0.99 | 1.03 | 1.48 |  |  |  |  |  |  |  |  |  |  |  |  |  |  |  | 
8 | O=C1O[C@H]([C@@H](O)CO)C(O)=C1O [ASCORBIC ACID] | 1.02 (≈ 5.79 µM) | 0.98 (≈ 5.56 µM) | 0.99 (≈ 5.62 µM) |  |  |  |  |  |  | 385.46 | 88.1 | 31.34 |  |  |  |  |  |  |  | 
9 | COc1ccc2c3c1O[C@H]1C[C@@H](OP(=O)(OP(=O)(O)O)N(CCCl)CCCl)C=C[C@@]31CCN(C)C2 (stereo partly specified) | 1.98 (≈ 3.47 µM) | 2.68 (≈ 4.69 µM) | 1.26 (≈ 2.21 µM) | 2.18 (≈ 3.82 µM) | 0.38 (≈ 0.665 µM) | 0.48 (≈ 0.84 µM) | 0.16 (≈ 0.28 µM) | 0.42 (≈ 0.735 µM) | 28.14 | 278.33 | 74.9 | 4.72 | 1.39 | 1.72 | 2.09 | 1.26 | 3.68 | 4.65 | 4.49 | 4.08
10 | COc1ccc2c3c1O[C@H]1C[C@@H](OP(=O)(NCCN)Oc4ccc([N+](=O)[O-])cc4)C=C[C@@]31CCN(C)C2 (stereo partly specified) | 1.99 (≈ 3.75 µM) | 1.89 (≈ 3.56 µM) | 1.91 (≈ 3.6 µM) | 1.81 (≈ 3.41 µM) | 0.75 (≈ 1.41 µM) | 0.38 (≈ 0.716 µM) | 0.15 (≈ 0.283 µM) | 0.62 (≈ 1.17 µM) | 29.73 | 295.92 | 75.9 | 5.06 | 2.78 | 1.84 | 1.93 | 1.02 | 6.11 | 5.09 | 4.91 | 3.73
11 | O=C(N[C@H](CO)[C@H](O)c1ccc([N+](=O)[O-])cc1)C(Cl)Cl [CHLORAMPHENICOL] |  |  |  |  | 0.2 (≈ 0.619 µM) | 0.13 (≈ 0.402 µM) | 0.15 (≈ 0.464 µM) | 0.25 (≈ 0.774 µM) |  |  |  |  | 3.62 | 2.67 | 1.02 | 2.02 | 4.02 | 3.08 | 2.99 | 3.27
